In ChEMBL document CHEMBL1154252, “Nitric oxide scavenging lignans from Vitex negundo seeds” (J Nat Prod, 2009) one finds inhibition, Activity and IC50 data, which are given here for eleven molecules.

The subject of data set [1] is RAW264.7. In words: Antiinflammatory activity against mouse RAW264.7 cells assessed as inhibition of LPS-induced nitric oxide production at 1 uM after 24 hrs by Griess reagent method. Format: functional. The note with it: RAW264.7, 24 h. In short, it runs like this:
(§1)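 RAW 264.7 macrophages seeded at 10^5 cells/well, co-incubated with compound and LPS (1 µg/mL) for 24 h. Nitrite in supernatant measured by Griess reagent: supernatant mixed in turn with 1% sulfanilamide and 0.1% naphthylethylenediamine in 2.5% phosphoric acid, absorbance read at 548 nm. n = 4, mean ± SD; L-nitroarginine as positive control, LPS alone as negative control.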

Data set [2] deals with RAW264.7. In words: Cytotoxicity against LPS-stimulated mouse RAW264.7 cells up to 1 uM after 24 hrs by MTT assay. Format: cell-based. Particulars: raw264.7, 24 h. The essentials:
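After supernatant removal for Griess assay, LPS-treated RAW 264.7 cells given fresh medium with 2 mg/mL MTT. Incubated 3 h at 37 °C, 5% CO2. Formazan dissolved in DMSO and absorbance measured at 570 nm.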
In general terms: Formazan colour is commonly taken as a measure of viable cells.

The test system of data set [3] is RAW264.7. Put plainly: Antiinflammatory activity against mouse RAW264.7 cells assessed as inhibition of LPS-induced nitric oxide production after 24 hrs by Griess reagent method. Format: functional, cell-based. Particulars: RAW264.7, 24 h. The essentials: as §1
(In general: Nitrite, measured by Griess reagent, commonly stands in for NO production.)

pIC50: −log10 of the molar value.

A word on the inhibition: it is the percentage by which the read-out fell short of the control. As usually defined, the pIC50 is the IC50 on a negative log10 scale, so that one unit is a factor of ten. Take `COc1cc(-c2c3c(cc4cc(OC)c(O)cc24)CNC3=O)ccc1O` [VITEDOAMINE B]: the inhibition at 1 µM with RAW264.7 [1] came to 56.2%. Moreover, in the data set with RAW264.7 [2], the Activity result was “Non-toxic”. For the same molecule, the pIC50 in the data set on RAW264.7 [3] is 6.06.

For the molecule `N=C(NCCC[C@H](N)C(=O)O)N[N+](=O)[O-]` [NITROARGININE], the inhibition at 1 µM in the data set with RAW264.7 [1] worked out at 2.53%. Besides, the pIC50 in the data set with RAW264.7 [3] was 4.36.

Turning to `COc1cc(-c2c(C=O)c(O)cc3cc(OC)c(O)cc23)ccc1O` [VITEXDOIN D], the inhibition at 1 µM in the data set on RAW264.7 [1] amounted to 91.1%. The Activity entry in the data set on RAW264.7 [2] was “Non-toxic”. For the same molecule, the negative logarithm of the IC50 (pIC50) in the data set on RAW264.7 [3] was 6.89.

In the case of `COc1cc(-c2cc(C=O)c(O)c3cc(OC)c(O)cc23)ccc1O` [VITEXDOIN E], in the data set on RAW264.7 [1], the inhibition at 1 µM was determined as 84.2%. In addition, the Activity result with RAW264.7 [2] was “Non-toxic”. In addition, the pIC50 with RAW264.7 [3] was 6.82.

Consider `COc1cc([C@H]2c3cc(O)c(OC)cc3C=C(C=O)[C@@H]2CO)ccc1O`, for which the inhibition at 1 µM in the data set with RAW264.7 [1] was 34.4%. Also, the Activity result in the data set on RAW264.7 [2] is listed as “Non-toxic”. Moreover, the pIC50 in the data set on RAW264.7 [3] was 5.45.

As to `COc1cc(-c2c3c(cc4cc(OC)c(O)cc24)C(=O)NC3)ccc1O` [VITEDOAMINE A], the inhibition at 1 µM with RAW264.7 [1] was 43.3%. For the same molecule, in the data set on RAW264.7 [2], the Activity result is recorded as “Non-toxic”. In the data set on RAW264.7 [3], the pIC50 is 5.82.

Consider `COc1cc([C@H]2c3cc(O)c(O)cc3C=C(C=O)[C@@H]2CO)ccc1O` [VITEXDOIN A], for which, in the data set with RAW264.7 [1], the inhibition at 1 µM was 67%. Moreover, the Activity entry in the data set with RAW264.7 [2] was “Non-toxic”. The pIC50 in the data set on RAW264.7 [3] is 6.42.

For the molecule `COc1cc(-c2c(C=O)ccc3cc(OC)c(O)cc23)ccc1O` [VITEXDOIN C], the inhibition at 1 µM with RAW264.7 [1] was 61.7%. Moreover, the Activity entry in the data set on RAW264.7 [2] was “Non-toxic”. For the same molecule, the pIC50 with RAW264.7 [3] is 6.24.

For the molecule `COc1cc(-c2cc(C=O)cc3ccc(O)c(OC)c23)ccc1O` [VITEXDOIN B], in the data set with RAW264.7 [1], the inhibition at 1 µM was 80.8%. Besides, the Activity result in the data set on RAW264.7 [2] is listed as “Non-toxic”. Further, in the data set on RAW264.7 [3], the pIC50 was 6.70.

As to `COc1cc(-c2c(O)c(C=O)cc3cc(OC)c(O)cc23)ccc1O` [VITROFOLAL F], in the data set on RAW264.7 [1], the inhibition at 1 µM worked out at 95.8%. Besides, the Activity entry with RAW264.7 [2] is reported as “Non-toxic”. Further, the pIC50 in the data set on RAW264.7 [3] was 6.96.

As to `COc1cc(-c2cc(C=O)cc3cc(OC)c(O)cc23)ccc1O` [VITROFOLAL E], in the data set with RAW264.7 [1], the inhibition at 1 µM turned out to be 63.2%. Further, the pIC50 in the data set on RAW264.7 [3] was 6.30.
